{"source": "ChEMBL document CHEMBL1144664", "about": "“Design, synthesis, and SAR of new pyrrole-oxindole progesterone receptor modulators leading to 5-(7-fluoro-3,3-dimethyl-2-oxo-2,3-dihydro-1H-indol-5-yl)-1-methyl-1H-pyrrole-2-carbonitrile (WAY-255348)” (J Med Chem, 2008)", "key": {"[1]": {"test": "Plasma clearance in cynomolgus monkey at 1 mg/kg, iv", "type": "ADME, organism-based, Macaca fascicularis", "parameters": "dose 1 mg/kg, route intravenous"}, "[2]": {"biological_target": "T1, Estrogen receptor (Homo sapiens) (UniProt P03372)", "T1 sequence (whole entry)": "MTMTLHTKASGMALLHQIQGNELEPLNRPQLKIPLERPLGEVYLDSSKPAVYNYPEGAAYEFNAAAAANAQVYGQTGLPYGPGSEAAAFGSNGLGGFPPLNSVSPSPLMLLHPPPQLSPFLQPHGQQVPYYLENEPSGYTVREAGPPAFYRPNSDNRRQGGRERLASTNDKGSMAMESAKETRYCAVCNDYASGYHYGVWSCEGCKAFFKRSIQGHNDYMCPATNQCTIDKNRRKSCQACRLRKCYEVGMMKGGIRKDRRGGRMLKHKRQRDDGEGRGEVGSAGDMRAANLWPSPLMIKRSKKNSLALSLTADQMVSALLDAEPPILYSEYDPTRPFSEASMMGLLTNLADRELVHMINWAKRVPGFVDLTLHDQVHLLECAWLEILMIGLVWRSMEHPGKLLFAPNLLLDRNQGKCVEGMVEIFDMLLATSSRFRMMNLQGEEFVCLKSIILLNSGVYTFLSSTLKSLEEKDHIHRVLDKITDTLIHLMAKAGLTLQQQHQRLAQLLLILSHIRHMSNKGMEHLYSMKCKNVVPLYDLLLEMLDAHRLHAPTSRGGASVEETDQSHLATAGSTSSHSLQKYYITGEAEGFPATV", "test": "Agonist activity at human ER ligand binding domain expressed in african green monkey COS7 cells by Gal4 hybrid assay", "type": "cell-based", "settings": "COS-7", "outline": "(§1)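 Gal4-steroid receptor LBD fusion plasmid plus GAL4_UAS (5 copies, E1b TATA)-luciferase reporter, 50 ng/well each, transfected 16 h into COS-7 cells grown in phenol red-free DMEM with 10% charcoal/dextran-treated FBS. Compound treatment 20 h, then luciferase read-out. Antagonist mode uses 3 nM aldosterone (hMR) or 5 nM 17β-estradiol (hER). Values are the average of at least duplicate determinations.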"}, "Rhesus monkey [3]": {"system": "Rhesus monkey", "test": "Effect on basalis KI67 assessed as number of KI67 labeled cells of rhesus monkey", "type": "functional, Macaca mulatta", "outline": "(§2)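 Adult female rhesus macaques (n=3) with regular cycles dosed 10 mg/(kg·day) po in 2% Tween 80/0.5% methylcellulose with cherry flavoring for 28 days from cycle day 2. Serum estradiol and progesterone measured every 3 days. Necropsy on day 28. Uterine weights are of half the uterus; KI-67 and mitotic indices counted per 1000 cells. Values given as mean ± SE.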"}, "[4]": {"test": "Drug level in cynomolgus monkey at […], iv", "type": "ADME, organism-based, Macaca fascicularis", "parameters": "dose 0.25 mg/kg, route intravenous", "settings": "in vivo"}, "[5]": {"test": "Stability in cynomolgus monkey liver microsome assessed as half life", "type": "ADME, Macaca fascicularis", "settings": "liver microsomes", "outline": "(§3)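 Female rat, cynomolgus monkey and human liver microsome stability; half-life (min) reported.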"}, "Rhesus monkey [6]": {"system": "Rhesus monkey", "test": "Effect on functionalis KI67 assessed as number of KI67 labeled cells of rhesus monkey", "type": "functional, Macaca mulatta", "outline": "as §2"}, "Rhesus monkey [7]": {"system": "Rhesus monkey", "test": "Effect on myometrial weight of rhesus monkey", "type": "functional, Macaca mulatta", "outline": "as §2"}, "Progesterone receptor [8]": {"biological_target": "T2, Progesterone receptor (Homo sapiens, UniProt P06401)", "T2 sequence (P06401 whole entry)": "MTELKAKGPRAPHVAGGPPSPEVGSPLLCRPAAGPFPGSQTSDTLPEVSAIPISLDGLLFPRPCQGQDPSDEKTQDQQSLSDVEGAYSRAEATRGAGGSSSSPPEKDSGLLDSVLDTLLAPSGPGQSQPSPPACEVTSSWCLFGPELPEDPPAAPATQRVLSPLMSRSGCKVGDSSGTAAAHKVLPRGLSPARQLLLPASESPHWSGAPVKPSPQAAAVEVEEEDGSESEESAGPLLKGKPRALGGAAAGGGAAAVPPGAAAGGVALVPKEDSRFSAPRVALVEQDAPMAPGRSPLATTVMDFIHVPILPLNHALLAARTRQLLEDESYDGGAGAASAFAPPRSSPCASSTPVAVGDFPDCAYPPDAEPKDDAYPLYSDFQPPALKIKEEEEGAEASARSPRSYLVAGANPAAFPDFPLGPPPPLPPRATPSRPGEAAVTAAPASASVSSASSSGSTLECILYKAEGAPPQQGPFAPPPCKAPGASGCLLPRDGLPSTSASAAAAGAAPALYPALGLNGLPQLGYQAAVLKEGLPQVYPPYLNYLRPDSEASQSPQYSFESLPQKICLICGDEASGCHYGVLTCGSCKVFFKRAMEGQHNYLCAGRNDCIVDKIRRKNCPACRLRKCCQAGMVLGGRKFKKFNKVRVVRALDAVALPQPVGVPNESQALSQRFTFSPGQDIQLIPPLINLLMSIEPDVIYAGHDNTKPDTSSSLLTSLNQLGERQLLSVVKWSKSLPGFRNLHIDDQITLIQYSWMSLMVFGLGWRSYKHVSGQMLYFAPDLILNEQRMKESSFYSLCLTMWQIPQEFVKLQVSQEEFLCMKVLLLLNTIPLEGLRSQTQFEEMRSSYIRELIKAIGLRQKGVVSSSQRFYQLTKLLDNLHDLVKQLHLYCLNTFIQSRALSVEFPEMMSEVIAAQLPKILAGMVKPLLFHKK", "test": "Antagonist activity at human PR expressed in human T47D cells assessed as inhibition of progesterone induced alkaline phosphatase", "type": "functional, cell-based"}, "[9]": {"test": "Volume of distribution at steady state in Sprague-Dawley rat at 1 mg/kg, iv", "type": "ADME, organism-based", "parameters": "dose 1 mg/kg, route intravenous", "settings": "in vivo, read-out: Vdss", "outline": "(§4)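 Female Sprague–Dawley rats dosed as 1-in-4 cassette or discrete studies. iv in DMSO/PEG200 20:80; po in aqueous 2% Tween 80/0.5% methyl cellulose. Parameters reported: C0, Cmax, t1/2, plasma clearance, Vss, AUC0-inf and %F.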"}, "Progesterone receptor [10]": {"biological_target": "T2, Progesterone receptor", "test": "Displacement of [3H]R5020 from human PR in human T47D cells by whole cell assay", "type": "cell-based"}, "Rattus norvegicus [11]": {"species": "Rattus norvegicus", "test": "Antagonist activity in rat uterus assessed as progesterone-induced decidualization response in stromal cells", "type": "functional", "outline": "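Female rat decidualization model: compound given orally in 0.5% methyl cellulose/2% Tween 80 to antagonize the progesterone-induced decidual response of uterine stromal cells. ED50 reported.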"}, "Rattus norvegicus [12]": {"system": "Rattus norvegicus", "test": "Drug level in Sprague-Dawley rat at 1 mg/kg, iv", "type": "ADME, organism-based", "parameters": "dose 1 mg/kg, route intravenous", "settings": "in vivo", "outline": "as §4"}, "[13]": {"test": "Plasma clearance in Sprague-Dawley rat at 0.5 mg/kg, iv", "type": "ADME, organism-based", "parameters": "dose 0.5 mg/kg, route intravenous", "outline": "as §4"}, "[14]": {"test": "Drug level in cynomolgus monkey at 1 mg/kg, iv", "type": "ADME, organism-based, Macaca fascicularis", "parameters": "dose 1 mg/kg, route intravenous", "settings": "in vivo"}, "[15]": {"test": "Half life in Sprague-Dawley rat at 1 mg/kg, iv", "type": "ADME, organism-based", "parameters": "dose 1 mg/kg, route intravenous", "settings": "in vivo", "outline": "as §4"}, "[16]": {"test": "Stability in human liver microsome assessed as half life", "type": "ADME", "settings": "liver microsomes", "outline": "as §3"}, "[17]": {"test": "Volume of distribution at steady state in cynomolgus monkey at […], iv", "type": "ADME, organism-based, Macaca fascicularis", "parameters": "dose 0.25 mg/kg, route intravenous", "settings": "in vivo, read-out: Vdss"}, "Rhesus monkey [18]": {"system": "Rhesus monkey", "test": "Effect on ovulation rate of rhesus monkey", "type": "functional, organism-based", "settings": "Macaca mulatta", "outline": "as §2"}, "[19]": {"test": "Drug level in Sprague-Dawley rat at 0.5 mg/kg, iv", "type": "ADME, organism-based", "parameters": "dose 0.5 mg/kg, route intravenous", "settings": "in vivo", "outline": "as §4"}, "[20]": {"biological_target": "T1, Estrogen receptor (Homo sapiens)", "test": "Antagonist activity at human ER ligand binding domain expressed in african green monkey COS7 cells in presence of 17-beta-estradiol by Gal4 hybrid assay", "type": "cell-based", "settings": "COS-7", "outline": "as §1"}}, "note": "Active and inactive are the calls of the source. No cut-off for these calls is given here.", "data": [{"compound": "Cn1c(C#N)ccc1-c1cc(F)c2c(c1)C(C)(C)C(=O)N2", "values": [{"measurement": "clearance", "setting": "[1]", "value": 7, "unit": "mL/min/kg"}, {"measurement": "Activity", "setting": "[2]", "value": "inactive"}, {"measurement": "Activity", "setting": "Rhesus monkey [3]", "value": 0}, {"measurement": "C0", "setting": "[4]", "value": 178, "unit": "ng/mL"}, {"measurement": "half-life", "setting": "[5]", "value": 19, "unit": "min"}, {"measurement": "Activity", "setting": "Rhesus monkey [6]", "value": 105}, {"measurement": "Activity", "setting": "Rhesus monkey [7]", "value": 1760, "unit": "mg"}, {"measurement": "IC50", "setting": "Progesterone receptor [8]", "value": 5, "unit": "nM"}, {"measurement": "Vd", "setting": "[9]", "value": 2.4, "unit": "L/kg"}, {"measurement": "IC50", "setting": "Progesterone receptor [10]", "value": 4.1, "unit": "nM"}, {"measurement": "ED50", "setting": "Rattus norvegicus [11]", "value": 0.3, "unit": "mg/kg"}, {"measurement": "Drug uptake", "setting": "Rattus norvegicus [12]", "value": 528, "unit": "ng/mL"}, {"measurement": "clearance", "setting": "[13]", "value": 4, "unit": "mL/min/kg"}, {"measurement": "C0", "setting": "[14]", "value": 856, "unit": "ng/mL"}, {"measurement": "half-life", "setting": "[15]", "value": 564, "unit": "min"}, {"measurement": "half-life", "setting": "[16]", "value": "> 30", "unit": "min"}, {"measurement": "Vd", "setting": "[17]", "value": 3.9, "unit": "L/kg"}, {"measurement": "Activity", "setting": "Rhesus monkey [18]", "value": "inactive"}, {"measurement": "C0", "setting": "[19]", "value": 385, "unit": "ng/mL"}, {"measurement": "Activity", "setting": "[20]", "value": "inactive"}]}]}
